Assay results of several laboratories.
Protocols differ between the studies behind these lines.
Target: Dual specificity protein kinase CLK3 (CLK3, Homo sapiens, UniProt P49761)
Method: competition with immobilised ligand

Nc1ncc2c(n1)-c1c([nH]c3ccc(C#CC4CC4)cc13)CCCC2 — remaining binding (binding; 1 µM): 96%
CO[C@@H](C)c1c(Nc2ccc([C@@H](N(C)C(=O)C3CCS(=O)(=O)CC3)C(F)(F)F)cc2)cnc2cc(Cl)nn12 — remaining binding (cell-free assay; 1 µM): 87%
CN(CCCC(F)(F)F)c1nccc(-c2cnn3ncccc23)n1 — remaining binding (binding; 1 µM): 84%
Cc1cnc(Nc2ccc(C(=O)N3CCC(N4CCCC4)CC3)cc2)nc1-c1cc2ccccc2s1 — remaining binding (binding; 1 µM): 7%
CN(C(=O)c1ccccc1)c1cc(N(C)c2ccc3c(c2)CCc2ccc(C(=O)NCCN4CCOCC4)cc2C3=O)ccc1F — remaining binding (cell-free assay; 1 µM): 100%
CCN1CCN(Cc2ccc(C(=O)Nc3ccc(C)c(Oc4ccc5c(c4)CC(=O)N5)c3)cc2C(F)(F)F)CC1 — remaining binding (binding; 1 µM): 100%
CNC(=O)[C@@H]1CC[C@@H](n2c(-c3ccc4cnccc4c3)nc3ccc(C(=O)NCc4cccc(C(N)=O)c4)cc32)C1 — remaining binding (binding; 1 µM): 100%
O=C1CCc2cc(Nc3cc(OC4CCOCC4)c([N+](=O)[O-])cc3Cl)ccc2N1 — remaining binding (cell-free assay; 1 µM): 100%
c1cncc(-c2cccc(Nc3nccc(NC4CCCCC4)n3)c2)c1 — remaining binding (binding; 10 µM): 57%
O=C(c1ccc(Nc2ncc(Cl)c(-c3cc4ccccc4s3)n2)cc1)N1CCC(N2CCCC2)CC1 — remaining binding (binding; 1 µM): 7.4%
O=C(NCC1CCOCC1)c1n[nH]cc1NC(=O)c1c(F)cccc1F — remaining binding (binding; 1 µM): 64%
O=C(NCCCN1CCOCC1)c1ccc(Nc2nccc(-c3cc4ccccc4s3)n2)cc1 — remaining binding (binding; 1 µM): 84%
O=C(NCCCC1CCCCC1)c1ccc(CNC(=O)c2cnn(-c3ccccc3)c2C(F)(F)F)cc1 — remaining binding (cell-free assay; 0.1 µM): 100%
COc1cc(Nc2nccc(-c3cnn4nc(OC)ccc34)n2)cc(C(F)(F)F)c1 — remaining binding (binding; 1 µM): 92%
